The text below walks through data of ChEMBL document CHEMBL1151420 (Antimicrob Agents Chemother, 2007).

In data set [1] the test system is Equus caballus. The experiment in a line: fCmax in horse at 20 mg/kg, po administered as single dose. Also on record: dose 20 mg/kg, route oral. Conditions: in vivo. It is filed as ADME, organism-based. Put shortly:
(§1)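 Horses (six, A–F) were dosed once intragastrically by nasogastric tube with 20 mg/kg of crushed tablets suspended in 100 ml tap water, followed by a ≥200 ml water flush. Heparinized plasma was sampled at 0 and from 20 min to 30 h and stored at –70°C. Unbound drug was isolated by 30 kDa ultrafiltration with ganciclovir internal standard and measured by LC-MS/MS (LOQ 5 ng/ml). Parameters were derived noncompartmentally.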

Data set [2] relates to Equus caballus. The experiment in a line: fAUC in horse at 20 mg/kg, po administered as single dose. It counts as ADME, organism-based. Set-up: dose 20 mg/kg, route oral. To be noted: in vivo. Put shortly: as §1
The species entered for data set [3] is Equus caballus. The experiment in a line: Renal toxicity in horse assessed as changes in creatinine level. It is filed as organism-based. Conditions: in vivo. The method in brief:
(§2)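 Blood was drawn once daily on the day before, the day of, and the day after drug administration. Plasma urea and creatinine were measured to assess kidney function.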

Data set [4] is described as follows: Plasma concentration in horse at 20 mg/kg, po administered as single dose after 5 hrs. It counts as ADME, organism-based, Equus caballus. Set-up: dose 20 mg/kg, route oral. The method in brief:
(§3)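 Single 20 mg/kg dose of crushed tablets suspended in 100 ml tap water, given by nasogastric tube and flushed with at least 200 ml water. Plasma sampled from 20 min to 30 h. Total concentration measured by HPLC-fluorescence (LOQ 50 ng/ml). Noncompartmental analysis; absolute F was calculated against the i.v. data.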

A short description of data set [5]: Cmax in horse at 10 mg/kg, iv after 15 mins. Conditions: in vivo. It counts as ADME, organism-based, Equus caballus. Set-up: dose 10 mg/kg, route intravenous.
The nature of data set [6]: Solubility at pH 2.3 to 9.2. It counts as physicochemical. Conditions: buffer.
A short description of data set [7]: Mean residence time in iv dosed adult horse. It counts as ADME, organism-based, Equus caballus. To be noted: in vivo.
A short description of data set [8]: Oral bioavailability in horse at 20 mg/kg administered as single dose. It is filed as ADME, organism-based, Equus caballus. To be noted: in vivo. Put shortly:
as §3

The test system of data set [9] is Equus caballus. The experiment in a line: fAUC in horse at 10 mg/kg, iv after 1 hr by three-compartmental study. It counts as ADME, organism-based. Also on record: dose 10 mg/kg, route intravenous. Conditions: in vivo.
The subject of data set [10] is Equus caballus. The experiment in a line: fCmax in horse at 10 mg/kg, iv after 1 hr by three-compartmental study. It counts as ADME, organism-based. Set-up: dose 10 mg/kg, route intravenous. Conditions: in vivo.
A short description of data set [11]: Total mean residence time in horse at 10 mg/kg, iv after 1 hr by two-compartmental study. It counts as ADME, organism-based, Equus caballus. Also on record: dose 10 mg/kg, route intravenous. To be noted: in vivo.
The species named for data set [12] is Equus caballus. The experiment in a line: Renal toxicity in horse assessed as changes in urea level. It counts as organism-based. To be noted: in vivo. The method in brief: as §2
The nature of data set [13]: Free mean residence time in horse at 10 mg/kg, iv after 1 hr by three-compartmental study. It counts as ADME, organism-based, Equus caballus. Also on record: dose 10 mg/kg, route intravenous. To be noted: in vivo.
The nature of data set [14]: Cmax in iv dosed adult horse. It is filed as ADME, organism-based, Equus caballus. Set-up: route intravenous. Conditions: in vivo.
A short description of data set [15]: Total Cmax in horse at 10 mg/kg, iv after 1 hr by two-compartmental study. Conditions: in vivo. Set-up: dose 10 mg/kg, route intravenous. It counts as ADME, organism-based, Equus caballus.
Another data set relates to Equid alphaherpesvirus 1. The experiment in a line: Antiviral activity against EHV1 assessed as inhibition of plaque formation. It is filed as functional, organism-based.
Data set [16] can be described thus: Distribution coefficient, log P of the compound. It counts as physicochemical. To be noted: octanol/water.

Values after ≈ are worked out from the molar mass of the structure shown.

On to `CC(C)[C@H](N)C(=O)OCCOCn1cnc2c(=O)[nH]c(N)nc21` [VALACYCLOVIR], for which, in the data set with Equus caballus [1], the fCmax is 4.76 µg/mL. Further, in the data set on Equus caballus [2], the fAUC was 14.9 µg·h/mL.
Regarding `Nc1nc2c(ncn2COCCO)c(=O)[nH]1` [ACYCLOVIR], the Activity entry in the data set filed under Equus caballus [3] and in the data set listed under Equus caballus [12] was “Non-toxic” in each case. The fCmax stood at 0.4 µg/mL in the data set with Equus caballus [1] and 10.5 µg/mL in the data set with Equus caballus [10]. The concentration at 5 h in data set [4] was 50 ng/mL. For the same molecule, the Cmax in data set [5] was found to be 46200 ng/mL; in data set [14], 10400 ng/mL; in [15], 10700 ng/mL. The solubility in [6] turned out to be 1000 µg/mL (≈ 4440 µM). Also, the fAUC turned out to be 3.53 µg·h/mL in the data set on Equus caballus [2] and 24.6 µg·h/mL in the data set on Equus caballus [9]. The MRT in data set [7] worked out at 7.09 h; in data set [11], 5.38 h; in [13] it was 23.1 h. The same molecule returned a bioavailability in data set [8] of 2.8%. For the same molecule, the EC50 in the data set with Equid alphaherpesvirus 1 is 1.7 µg/mL (≈ 7.55 µM). Besides, the logP in data set [16] is -1.59.
